Tests used:
[1] = biological target: T1, Adenosine receptor A2b (Homo sapiens) (UniProt P29275); experiment: Antagonist activity at human adenosine A2b receptor transfected in CHO cells assessed as inhibition of NECA-induced cAMP accumulation at 1 uM by scintillation counting; type: functional, cell-based
T1 sequence (whole entry): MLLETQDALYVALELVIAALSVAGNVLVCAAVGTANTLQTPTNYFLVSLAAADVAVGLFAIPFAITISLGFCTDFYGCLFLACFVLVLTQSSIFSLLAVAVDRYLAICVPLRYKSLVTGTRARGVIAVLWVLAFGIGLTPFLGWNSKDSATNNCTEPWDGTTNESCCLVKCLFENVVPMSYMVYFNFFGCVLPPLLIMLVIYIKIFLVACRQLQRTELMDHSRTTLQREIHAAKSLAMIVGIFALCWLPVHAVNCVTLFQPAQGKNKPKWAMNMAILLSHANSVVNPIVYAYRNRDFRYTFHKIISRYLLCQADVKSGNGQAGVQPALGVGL
Method in brief: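 CHO cells stably expressing hA2B (1 × 10⁶/assay), pre-incubated 10 min at 37 °C, pH 7.4, with adenosine deaminase 2 IU/ml and Ro 20-1724 as PDE inhibitor. Stimulated by 200 nM NECA, compounds tested at 1 µM, result given as percent inhibition. Stopped with cold 6% TCA, ether-extracted, cAMP measured by [³H]cAMP competition with beef adrenal binding protein.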

[2] = biological target: T2, Adenosine receptor A2a (Homo sapiens, UniProt P29274); experiment: Displacement of [3H]ZM241385 from human adenosine A2a receptor expressed in CHO cells at 1 uM by scintillation counting; type: cell-based
T2 sequence (P29274 whole entry): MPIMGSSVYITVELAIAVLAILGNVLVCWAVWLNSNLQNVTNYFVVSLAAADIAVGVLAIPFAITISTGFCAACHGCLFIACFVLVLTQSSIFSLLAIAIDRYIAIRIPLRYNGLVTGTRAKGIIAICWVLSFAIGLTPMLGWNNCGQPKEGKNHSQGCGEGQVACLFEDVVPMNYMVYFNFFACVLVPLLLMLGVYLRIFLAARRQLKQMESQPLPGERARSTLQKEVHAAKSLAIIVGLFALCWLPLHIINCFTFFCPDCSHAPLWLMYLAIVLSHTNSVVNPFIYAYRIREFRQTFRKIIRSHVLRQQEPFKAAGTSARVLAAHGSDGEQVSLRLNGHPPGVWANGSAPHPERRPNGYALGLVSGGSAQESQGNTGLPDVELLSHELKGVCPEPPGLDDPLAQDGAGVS
Method in brief: (§1)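 Membranes of CHO cells expressing hA2A (50 µg protein) incubated with 1 nM [³H]ZM241385 in 50 mM Tris-HCl, 10 mM MgCl₂, pH 7.4, 60 min at 4 °C. Six to eight antagonist concentrations, or 1 µM for percent inhibition. Filtration and counting. Ki by Cheng–Prusoff from IC50, mean ± SEM of four duplicate experiments.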

[3] = biological target: T3, Adenosine receptor A1 (Homo sapiens) (UniProt P30542); experiment: Displacement of [3H]DPCPX from human adenosine A1 receptor expressed in CHO cells at 1 uM by scintillation counting; type: cell-based
T3 sequence (whole entry): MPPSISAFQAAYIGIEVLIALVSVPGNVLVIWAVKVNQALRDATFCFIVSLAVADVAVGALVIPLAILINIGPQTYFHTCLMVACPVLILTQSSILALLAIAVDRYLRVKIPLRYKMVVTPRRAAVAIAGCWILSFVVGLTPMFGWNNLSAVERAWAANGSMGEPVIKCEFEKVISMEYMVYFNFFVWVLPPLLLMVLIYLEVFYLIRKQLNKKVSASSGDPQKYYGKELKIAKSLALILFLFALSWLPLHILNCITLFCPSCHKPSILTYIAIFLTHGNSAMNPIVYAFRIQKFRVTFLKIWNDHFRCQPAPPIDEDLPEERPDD
Method in brief: (§2)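 hA1 CHO membranes (50 µg protein) incubated with 1 nM [³H]DPCPX in 50 mM Tris-HCl pH 7.4 for 120 min at 25 °C. Six to eight antagonist concentrations, or 1 µM for % inhibition. Nonspecific binding taken with 1 µM DPCPX. Bound ligand filtered and counted. Ki from IC50 via Cheng–Prusoff, four separate assays in duplicate.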

[4] = biological target: T4, Adenosine receptor A3 (Homo sapiens, UniProt P0DMS8); experiment: Displacement of [125I]AB-MECA from human adenosine A3 receptor expressed in CHO cells by scintillation counting; type: cell-based
T4 sequence (P0DMS8 whole entry): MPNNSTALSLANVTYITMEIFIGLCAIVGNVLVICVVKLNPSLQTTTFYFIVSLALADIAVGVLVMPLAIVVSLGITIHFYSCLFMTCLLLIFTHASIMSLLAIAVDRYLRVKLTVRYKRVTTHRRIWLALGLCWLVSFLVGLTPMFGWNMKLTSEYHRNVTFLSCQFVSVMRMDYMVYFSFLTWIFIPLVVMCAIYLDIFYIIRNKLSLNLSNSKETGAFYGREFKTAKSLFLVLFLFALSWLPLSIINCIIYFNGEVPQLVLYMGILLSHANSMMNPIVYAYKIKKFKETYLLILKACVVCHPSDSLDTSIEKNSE
Method in brief: (§3)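 hA3 CHO membranes (50 µg protein) incubated with 0.5 nM [¹²⁵I]AB-MECA in 50 mM Tris-HCl, 10 mM MgCl₂, 1 mM EDTA, pH 7.4, for 120 min at 4 °C. Six to eight ligand concentrations, or single 1 µM for % inhibition. Nonspecific binding defined with 1 µM AB-MECA. Filtration on GF/B, counting. Ki by Cheng–Prusoff, mean ± SEM of four duplicate assays.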

[5] = biological target: T5, Adenosine receptor A3 (Homo sapiens) (UniProt P0DMS8); experiment: Displacement of [125I]AB-MECA from human adenosine A3 receptor expressed in CHO cells at 1 uM by scintillation counting; type: cell-based; method in brief: as §3
T5 sequence (whole entry): T4 sequence (P0DMS8 whole entry)

[6] = biological target: T4, Adenosine receptor A3; experiment: Activity at human adenosine A3 receptor transfected in CHO cells assessed as Cl-IB-MECA-inhibited cAMP accumulation by scintillation counting; type: functional, cell-based
Method in brief: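 hA3-transfected CHO cells (1 × 10⁶/assay), trypsinised, pre-incubated 10 min at 37 °C in buffered salt/glucose medium pH 7.4 with adenosine deaminase 2 IU/ml and Ro 20-1724. cAMP response inhibited by 100 nM Cl-IB-MECA. Stopped with cold 6% TCA, ether-extracted, cAMP read by [³H]cAMP competition binding to beef adrenal binding protein. IC50 as mean ± SEM of four experiments.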

[7] = biological target: T6, Adenosine receptor A2b (Homo sapiens, UniProt P29275); experiment: Antagonist activity at human adenosine A2b receptor transfected in CHO cells assessed as inhibition of NECA-induced cAMP accumulation by scintillation counting; type: functional, cell-based
T6 sequence (P29275 whole entry): T1 sequence (whole entry)

[8] = biological target: T2, Adenosine receptor A2a; experiment: Displacement of [3H]ZM241385 from human adenosine A2a receptor expressed in CHO cells by scintillation counting; type: cell-based; method in brief: as §1
[9] = biological target: T7, Adenosine receptor A1 (Homo sapiens, UniProt P30542); experiment: Displacement of [3H]DPCPX from human adenosine A1 receptor expressed in CHO cells by scintillation counting; type: cell-based; method in brief: as §2
T7 sequence (P30542 whole entry): T3 sequence (whole entry)

inhibition [1] | inhibition [2] | inhibition [3] | Ki [4] | inhibition [5] | IC50 [6] | IC50 [7] | Ki [8] | Ki [9] | Structure (SMILES)
4% | 1% | 1% | 450 nM | – | – | – | – | – | CC(C)OC(=O)c1cc2c3ccccc3nc(O)n2n1
– | – | – | 480 nM | – | – | – | – | – | COc1ccc(-c2cc(-c3ccccc3N)n[nH]2)cc1
5% | 9% | 2% | – | – | – | – | – | – | COc1ccc(-c2cc(-c3ccccc3N)[nH]n2)cc1
2% | 1% | 9% | 680 nM | – | – | – | – | – | Nc1ccccc1-c1cc(-c2ccccc2)n[nH]1
4% | 1% | 13% | – | 7% | – | – | – | – | Oc1ccccc1-c1cc(-c2ccccc2)[nH]n1
2% | 1% | 4% | 252 nM | – | – | – | – | – | Oc1nc2ccccc2c2cc(-c3ccccn3)nn12
4% | 1% | 12% | – | 28% | – | – | – | – | Oc1nc2ccccc2c2cc(-c3ccccc3)nn12
3% | 1% | 6% | 23 nM | – | 82 nM | – | – | – | Oc1nc2ccccc2c2cc(-c3ccc(Cl)cc3)nn12
– | – | – | 315 nM | – | – | – | – | – | CCOC(=O)c1cc2c3ccccc3[nH]c(=O)n2n1
3% | 1% | 5% | 80 nM | – | 138 nM | – | – | – | Oc1nc2ccccc2c2cc(-c3ccco3)nn12
5% | 1% | 12% | 101 nM | – | – | – | – | – | CCOC(=O)c1nn2c(=O)[nH]c3ccccc3c2c1C(=O)OCC
1% | 11% | 1% | 140 nM | – | – | – | – | – | Oc1nc2ccccc2c2cc(-c3ccccc3F)nn12
3% | 5% | 1% | – | 15% | – | – | – | – | Nc1nc2ccccc2c2cc(-c3ccccc3)nn12
3% | 1% | 2% | – | – | – | – | – | – | Nc1ccccc1-c1cc(-c2cccs2)n[nH]1
1% | 6% | 4% | – | 1% | – | – | – | – | Nc1ccccc1-c1cc(-c2ccco2)n[nH]1
4% | 1% | 1% | 520 nM | – | – | – | – | – | O=C(Nc1nc2ccccc2c2cc(-c3ccccc3)nn12)c1ccccc1
2% | 1% | 4% | 100 nM | – | 324 nM | – | – | – | COc1ccc(-c2cc3c4ccccc4[nH]c(=O)n3n2)cc1
– | – | – | 440 nM | – | – | – | – | – | COC(=O)c1cc2c3ccccc3[nH]c(=O)n2n1
6% | 20% | 7% | 40 nM | – | 263 nM | – | – | – | Oc1nc2ccccc2c2cc(-c3cccs3)nn12
3% | 5% | 3% | – | – | – | – | – | – | CCOC(=O)c1cc2c3ccccc3nc(O)n2n1
2% | 1% | 3% | – | 23% | – | – | – | – | CCOC(=O)c1ccccc1-c1cc(-c2cccs2)n[nH]1
8% | 2% | 47% | – | 39% | – | – | – | – | Oc1ccccc1-c1n[nH]c(-c2ccccc2)n1
1% | 5% | 2% | – | 25% | – | – | – | – | O=C(NCc1ccccc1)c1cc2c3ccccc3[nH]c(=O)n2n1
6% | 3% | 1% | – | – | – | – | – | – | COC(=O)c1cc2c3ccccc3nc(O)n2n1
3% | 15% | 7% | – | 45% | – | – | – | – | COc1ccc(-c2cc3c4ccccc4nc(N)n3n2)cc1
3% | 20% | 44% | – | 18% | – | – | – | – | Nc1nc2ccccc2c2cc(-c3cccs3)nn12
– | – | – | – | 35% | – | 120 nM | 80 nM | 35 nM | Nc1nc2ccccc2c2cc(-c3ccco3)nn12
2% | 12% | 1% | 25 nM | – | 88 nM | – | – | – | Cc1ccc(-c2cc3c4ccccc4nc(O)n3n2)cc1
2% | 4% | 3% | – | 1% | – | – | – | – | O=C(OCc1ccccc1)c1cc2c3ccccc3[nH]c(=O)n2n1
– | – | – | 600 nM | – | – | – | – | – | Nc1ccccc1-c1cc(-c2cccs2)[nH]n1

Source: ChEMBL document CHEMBL2311495, “Pyrazolo[1,5-c]quinazoline derivatives and their simplified analogues as adenosine receptor antagonists: synthesis, structure-affinity relationships and molecular modeling studies” (Bioorg Med Chem, 2013)
